Measurements as given in ChEMBL document CHEMBL1914457, “Syntheses of phenylpyrazolodiazepin-7-ones as conformationally rigid analogs of aminopyrazole amide scaffold and their antiproliferative effects on cancer cells” (Bioorg Med Chem, 2011).
pIC50: −log10 of the molar value.

Experiments:
[1] = Growth inhibition of human A375P cells after 24 hrs by MTT assay; assay type: functional
Procedure, shortened: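 A375P cells grown in DMEM with 10% FBS and 1% penicillin/streptomycin at 37 °C, 5% CO2. Cells lifted with 0.05% trypsin-0.02% EDTA, seeded at 5 × 10^3 cells/well and held 24 h before treatment. Compounds given as a threefold serial dilution over 12 points. Viability read by MTT reduction (CellTiter 96) as absorbance at 590 nm; IC50 fitted from the curve.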

U-937 = test: Growth inhibition of human U937 cells after 24 hrs by thiazolyl blue tetrazolium bromide staining-based MTT assay; assay type: functional; conditions: U-937, 24 h
Procedure, shortened: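 U937 cells kept in RPMI 1640 with 10% FBS, 1% penicillin/streptomycin and 25 mM HEPES at 37 °C, 5% CO2. Seeded at 5 × 10^3 cells/well and incubated 24 h before treatment. Compounds given as a threefold serial dilution over 12 points. Viability read by MTT reduction with thiazolyl blue tetrazolium bromide as absorbance at 570 nm.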

[2] = biological target: T1, RAF proto-oncogene serine/threonine-protein kinase (Homo sapiens, UniProt P04049); test: Inhibition of human CRAF using [gamma-33P]ATP after 40 mins by scintillation counting
T1 sequence (P04049 whole entry): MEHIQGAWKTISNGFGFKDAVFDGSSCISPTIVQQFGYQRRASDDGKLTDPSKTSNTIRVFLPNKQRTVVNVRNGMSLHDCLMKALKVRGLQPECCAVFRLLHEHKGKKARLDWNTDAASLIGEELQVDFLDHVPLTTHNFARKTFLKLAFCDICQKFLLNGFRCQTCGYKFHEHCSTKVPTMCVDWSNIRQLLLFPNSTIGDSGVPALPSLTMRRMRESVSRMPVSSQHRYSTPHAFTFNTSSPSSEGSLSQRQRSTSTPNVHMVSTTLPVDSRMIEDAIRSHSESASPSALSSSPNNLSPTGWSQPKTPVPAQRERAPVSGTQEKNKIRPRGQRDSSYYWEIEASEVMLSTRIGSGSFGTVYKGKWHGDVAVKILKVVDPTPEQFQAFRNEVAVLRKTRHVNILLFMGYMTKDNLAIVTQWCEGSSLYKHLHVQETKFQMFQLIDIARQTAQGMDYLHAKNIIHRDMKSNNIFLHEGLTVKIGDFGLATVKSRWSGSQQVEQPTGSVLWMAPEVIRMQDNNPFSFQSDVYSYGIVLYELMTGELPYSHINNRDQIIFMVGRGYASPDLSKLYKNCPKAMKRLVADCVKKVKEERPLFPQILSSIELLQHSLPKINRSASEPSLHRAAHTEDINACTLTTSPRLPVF
Procedure, shortened: (§1)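 Human c-Raf (5–10 mU) was run in 25 mM Tris pH 7.5 with 0.02 mM EGTA, 10 mM Mg acetate and 0.66 mg/mL myelin basic protein as substrate. The reaction was started with Mg–[γ-33P]ATP (about 500 cpm/pmol; ATP concentration not stated) and run 40 min at room temperature. It was stopped with 3% phosphoric acid, spotted on P30 filtermat, washed in 75 mM phosphoric acid and methanol, and scintillation counted.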

[3] = biological target: Serine/threonine-protein kinase B-raf (Homo sapiens, UniProt P15056, V600E); test: Inhibition of BRAF V600E mutant
Sequence of Serine/threonine-protein kinase B-raf (P15056 2-766 V600E limits assumed): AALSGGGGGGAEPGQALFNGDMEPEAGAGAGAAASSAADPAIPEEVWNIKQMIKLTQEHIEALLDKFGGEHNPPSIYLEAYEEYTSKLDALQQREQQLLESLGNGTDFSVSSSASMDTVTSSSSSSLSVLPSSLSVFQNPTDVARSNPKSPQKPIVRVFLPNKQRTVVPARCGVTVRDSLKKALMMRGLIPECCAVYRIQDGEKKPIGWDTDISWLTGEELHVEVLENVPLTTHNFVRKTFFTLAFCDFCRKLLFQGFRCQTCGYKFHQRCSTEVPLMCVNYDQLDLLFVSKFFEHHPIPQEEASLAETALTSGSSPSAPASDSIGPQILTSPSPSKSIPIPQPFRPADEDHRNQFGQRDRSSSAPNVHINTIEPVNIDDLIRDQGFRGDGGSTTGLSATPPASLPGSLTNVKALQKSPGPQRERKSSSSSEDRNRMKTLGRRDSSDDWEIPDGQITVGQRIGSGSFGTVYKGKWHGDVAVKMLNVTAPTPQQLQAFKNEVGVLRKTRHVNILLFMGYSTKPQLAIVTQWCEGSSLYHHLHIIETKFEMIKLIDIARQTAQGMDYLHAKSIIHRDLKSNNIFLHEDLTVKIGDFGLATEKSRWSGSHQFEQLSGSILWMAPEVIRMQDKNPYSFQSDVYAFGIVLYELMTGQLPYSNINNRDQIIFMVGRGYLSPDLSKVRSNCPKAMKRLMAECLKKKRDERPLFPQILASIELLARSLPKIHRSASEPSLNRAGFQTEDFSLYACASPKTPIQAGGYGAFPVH

[4] = biological target: T2, Serine/threonine-protein kinase mTOR (Homo sapiens, UniProt P42345); test: Inhibition of MTOR
[5] = biological target: Cyclin-dependent kinase 2/cyclin E1 (Homo sapiens) (UniProt P24864+P24941); test: Inhibition of CDK2/Cyclin E at 10 uM; assay type: protein-complex assay
[6] = biological target: Mitogen-activated protein kinase 10 (Homo sapiens) (UniProt P53779); test: Inhibition of JNK3 at 10 uM
[7] = biological target: Mitogen-activated protein kinase 1 (Homo sapiens) (UniProt P28482); test: Inhibition of ERK2 at 10 uM
[8] = biological target: Fibroblast growth factor receptor 3 (Homo sapiens) (UniProt P22607); test: Inhibition of FGFR3 at 10 uM
[9] = biological target: Tyrosine-protein kinase JAK3 (Homo sapiens) (UniProt P52333); test: Inhibition of JAK3 at 10 uM
[10] = biological target: Epidermal growth factor receptor (Homo sapiens) (UniProt P00533); test: Inhibition EGFR at 10 uM
[11] = biological target: Mitogen-activated protein kinase 8 (Homo sapiens) (UniProt P45983); test: Inhibition of JNK1 at 10 uM
[12] = biological target: Proto-oncogene tyrosine-protein kinase Src (Homo sapiens) (UniProt P12931); test: Inhibition cSRC at 10 uM
Sequence of Proto-oncogene tyrosine-protein kinase Src (Homo sapiens) (P12931 2-536 limits assumed): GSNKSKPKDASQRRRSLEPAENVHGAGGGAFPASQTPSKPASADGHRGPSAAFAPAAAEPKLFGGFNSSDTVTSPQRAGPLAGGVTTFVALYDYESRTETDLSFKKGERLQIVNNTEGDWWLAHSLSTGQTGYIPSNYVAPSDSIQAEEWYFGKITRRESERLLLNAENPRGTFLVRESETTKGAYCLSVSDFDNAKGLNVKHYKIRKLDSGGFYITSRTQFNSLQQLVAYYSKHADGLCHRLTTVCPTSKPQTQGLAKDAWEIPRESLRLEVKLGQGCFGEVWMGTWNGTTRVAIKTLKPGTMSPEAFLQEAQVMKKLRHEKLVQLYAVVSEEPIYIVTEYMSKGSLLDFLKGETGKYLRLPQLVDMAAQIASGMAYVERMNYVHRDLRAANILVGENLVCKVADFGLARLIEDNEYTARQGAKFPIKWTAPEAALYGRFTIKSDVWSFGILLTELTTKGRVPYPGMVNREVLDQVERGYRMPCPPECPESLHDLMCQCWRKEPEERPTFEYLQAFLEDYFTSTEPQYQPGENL

[13] = biological target: Mitogen-activated protein kinase 14 (Homo sapiens) (UniProt Q16539); test: Inhibition of p38alpha at 10 uM
Sequence of Mitogen-activated protein kinase 14 (Homo sapiens) (Q16539 whole entry): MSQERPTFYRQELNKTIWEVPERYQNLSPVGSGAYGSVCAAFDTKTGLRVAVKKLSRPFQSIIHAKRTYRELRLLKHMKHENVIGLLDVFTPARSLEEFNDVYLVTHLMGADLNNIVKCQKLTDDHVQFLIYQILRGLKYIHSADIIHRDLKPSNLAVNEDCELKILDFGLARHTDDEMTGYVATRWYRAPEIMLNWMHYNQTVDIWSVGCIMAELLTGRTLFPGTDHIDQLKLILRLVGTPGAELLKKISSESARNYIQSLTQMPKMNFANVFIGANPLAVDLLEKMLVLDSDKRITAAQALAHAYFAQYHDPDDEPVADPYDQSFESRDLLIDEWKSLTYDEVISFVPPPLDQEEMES

[14] = biological target: Hepatocyte growth factor receptor (Homo sapiens) (UniProt P08581); test: Inhibition of cMet at 10 uM
[15] = biological target: Glycogen synthase kinase-3 beta (Homo sapiens) (UniProt P49841); test: Inhibition of GSK3-beta at 10 uM
Sequence of Glycogen synthase kinase-3 beta (Homo sapiens) (P49841 whole entry, looked up): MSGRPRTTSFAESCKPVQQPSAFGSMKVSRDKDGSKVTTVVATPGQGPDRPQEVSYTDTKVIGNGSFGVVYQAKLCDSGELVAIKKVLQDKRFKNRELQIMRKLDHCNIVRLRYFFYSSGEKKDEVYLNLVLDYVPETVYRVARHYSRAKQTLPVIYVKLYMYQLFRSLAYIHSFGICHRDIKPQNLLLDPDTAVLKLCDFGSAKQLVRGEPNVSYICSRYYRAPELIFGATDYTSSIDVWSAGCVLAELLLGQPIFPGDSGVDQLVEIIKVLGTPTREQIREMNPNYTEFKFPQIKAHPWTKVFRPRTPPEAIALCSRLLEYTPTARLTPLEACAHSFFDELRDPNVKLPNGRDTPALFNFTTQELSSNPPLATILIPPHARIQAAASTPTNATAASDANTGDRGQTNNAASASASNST

[16] = biological target: Receptor-type tyrosine-protein kinase FLT3 (Homo sapiens) (UniProt P36888); test: Inhibition of FLT3 at 10 uM
[17] = biological target: T3, Phosphatidylinositol 4,5-bisphosphate 3-kinase catalytic subunit alpha isoform (Homo sapiens, UniProt P42336); test: Inhibition of PI3Kalpha at 10 uM
T3 sequence (P42336 whole entry, canonical isoform): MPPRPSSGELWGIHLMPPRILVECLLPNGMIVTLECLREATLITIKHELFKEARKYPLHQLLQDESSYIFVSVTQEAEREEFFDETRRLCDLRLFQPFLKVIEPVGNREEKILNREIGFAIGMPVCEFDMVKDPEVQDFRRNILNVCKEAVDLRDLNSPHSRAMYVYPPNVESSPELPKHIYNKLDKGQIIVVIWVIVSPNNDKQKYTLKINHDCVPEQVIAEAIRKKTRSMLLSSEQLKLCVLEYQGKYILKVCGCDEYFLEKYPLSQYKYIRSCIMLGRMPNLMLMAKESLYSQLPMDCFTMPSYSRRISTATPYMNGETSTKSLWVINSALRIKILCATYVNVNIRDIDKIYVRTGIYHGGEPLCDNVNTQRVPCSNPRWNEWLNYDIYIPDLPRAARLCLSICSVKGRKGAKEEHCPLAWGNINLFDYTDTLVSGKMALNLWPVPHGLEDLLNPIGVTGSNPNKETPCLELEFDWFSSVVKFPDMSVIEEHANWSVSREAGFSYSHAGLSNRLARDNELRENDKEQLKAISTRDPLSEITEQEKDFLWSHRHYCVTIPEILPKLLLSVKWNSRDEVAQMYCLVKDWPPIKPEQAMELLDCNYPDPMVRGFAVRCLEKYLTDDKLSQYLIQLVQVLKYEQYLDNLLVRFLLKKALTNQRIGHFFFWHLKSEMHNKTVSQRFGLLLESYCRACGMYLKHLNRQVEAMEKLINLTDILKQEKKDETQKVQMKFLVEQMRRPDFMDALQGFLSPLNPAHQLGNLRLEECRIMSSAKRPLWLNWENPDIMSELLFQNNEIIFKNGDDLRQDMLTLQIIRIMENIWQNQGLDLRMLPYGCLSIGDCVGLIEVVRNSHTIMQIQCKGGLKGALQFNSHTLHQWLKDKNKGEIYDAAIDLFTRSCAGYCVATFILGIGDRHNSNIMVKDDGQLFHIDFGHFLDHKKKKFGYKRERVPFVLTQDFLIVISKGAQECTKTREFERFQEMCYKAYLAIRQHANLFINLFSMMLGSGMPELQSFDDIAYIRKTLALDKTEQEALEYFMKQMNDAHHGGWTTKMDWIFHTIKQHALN

[18] = biological target: Fibroblast growth factor receptor 2 (Homo sapiens) (UniProt P21802); test: Inhibition of FGFR2 at 10 uM
[19] = biological target: Tyrosine-protein kinase Lyn (Homo sapiens) (UniProt P07948); test: Inhibition of LYN at 10 uM
Sequence of Tyrosine-protein kinase Lyn (Homo sapiens) (P07948 2-512 limits assumed): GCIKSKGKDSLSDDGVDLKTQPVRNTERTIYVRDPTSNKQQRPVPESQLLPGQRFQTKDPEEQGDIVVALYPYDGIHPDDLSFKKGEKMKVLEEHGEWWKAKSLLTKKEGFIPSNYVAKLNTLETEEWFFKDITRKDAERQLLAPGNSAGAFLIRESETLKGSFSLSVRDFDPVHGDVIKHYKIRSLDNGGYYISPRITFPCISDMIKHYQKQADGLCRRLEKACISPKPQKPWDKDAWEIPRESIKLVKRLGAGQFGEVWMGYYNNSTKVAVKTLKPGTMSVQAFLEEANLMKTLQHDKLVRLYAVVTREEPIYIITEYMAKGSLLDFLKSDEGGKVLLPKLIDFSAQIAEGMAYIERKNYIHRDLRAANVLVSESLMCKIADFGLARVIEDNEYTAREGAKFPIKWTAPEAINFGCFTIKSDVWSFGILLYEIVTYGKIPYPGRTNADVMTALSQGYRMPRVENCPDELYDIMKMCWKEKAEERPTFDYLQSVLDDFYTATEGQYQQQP

[20] = biological target: Dual specificity mitogen-activated protein kinase kinase 1 (Homo sapiens) (UniProt Q02750); test: Inhibition of MEK1 at 10 uM
[21] = biological target: Macrophage colony-stimulating factor 1 receptor (Homo sapiens) (UniProt P07333); test: Inhibition of FMS at 10 uM
[22] = biological target: T3, Phosphatidylinositol 4,5-bisphosphate 3-kinase catalytic subunit alpha isoform; test: Inhibition of PI3Kalpha
[23] = biological target: T2, Serine/threonine-protein kinase mTOR; test: Inhibition of MTOR at 10 uM
[24] = biological target: Aurora kinase A (Homo sapiens) (UniProt O14965); test: Inhibition of Aurora-A at 10 uM
[25] = biological target: Serine/threonine-protein kinase PLK1 (Homo sapiens) (UniProt P53350); test: Inhibition of PLK1 at 10 uM
Sequence of Serine/threonine-protein kinase PLK1 (Homo sapiens) (P53350 whole entry): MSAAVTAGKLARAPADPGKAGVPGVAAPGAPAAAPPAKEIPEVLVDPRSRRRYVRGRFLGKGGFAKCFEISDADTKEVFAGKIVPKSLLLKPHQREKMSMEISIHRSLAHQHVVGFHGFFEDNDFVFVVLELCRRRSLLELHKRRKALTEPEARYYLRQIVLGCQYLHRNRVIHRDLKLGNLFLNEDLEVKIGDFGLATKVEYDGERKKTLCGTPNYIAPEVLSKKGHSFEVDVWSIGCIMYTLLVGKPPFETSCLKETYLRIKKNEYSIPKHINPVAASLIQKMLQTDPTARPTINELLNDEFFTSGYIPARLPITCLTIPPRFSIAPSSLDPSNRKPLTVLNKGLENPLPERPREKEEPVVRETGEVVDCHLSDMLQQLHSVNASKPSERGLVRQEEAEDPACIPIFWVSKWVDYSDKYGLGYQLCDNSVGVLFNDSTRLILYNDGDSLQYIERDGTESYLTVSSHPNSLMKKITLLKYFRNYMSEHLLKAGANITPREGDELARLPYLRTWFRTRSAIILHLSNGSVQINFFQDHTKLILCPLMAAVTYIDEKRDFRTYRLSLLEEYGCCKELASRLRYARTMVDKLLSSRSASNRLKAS

[26] = biological target: Tyrosine-protein kinase Lck (Homo sapiens) (UniProt P06239); test: Inhibition of LCK at 10 uM
[27] = biological target: ALK tyrosine kinase receptor (Homo sapiens) (UniProt Q9UM73); test: Inhibition of Alk at 10 uM
[28] = biological target: BDNF/NT-3 growth factors receptor (Homo sapiens) (UniProt Q16620); test: Inhibition of TRKB at 10 uM
[29] = biological target: Vascular endothelial growth factor receptor 2 (Homo sapiens) (UniProt P35968); test: Inhibition of KDR at 10 uM
[30] = biological target: Focal adhesion kinase 1 (Homo sapiens) (UniProt Q05397); test: Inhibition of FAK at 10 uM
[31] = biological target: Macrophage-stimulating protein receptor (Homo sapiens) (UniProt Q04912); test: Inhibition of RON at 10 uM
[32] = biological target: Tyrosine-protein kinase SYK (Homo sapiens) (UniProt P43405); test: Inhibition of SYK at 10 uM
[33] = biological target: RAC-alpha serine/threonine-protein kinase (Homo sapiens) (UniProt P31749); test: Inhibition of AKT1 at 10 uM
[34] = system: Serine/threonine-protein kinase B-raf (Homo sapiens), P15056 [V600E]; test: Inhibition of BRAF V599E mutant at 10 uM
[35] = biological target: Mast/stem cell growth factor receptor Kit (Homo sapiens) (UniProt P10721); test: Inhibition of cKIT at 10 uM
[36] = biological target: Tyrosine-protein kinase ABL1 (Homo sapiens) (UniProt P00519); test: Inhibition of Abl1 at 10 uM
[37] = biological target: Insulin-like growth factor 1 receptor (Homo sapiens) (UniProt P08069); test: Inhibition of IGF1R at 10 uM
[38] = biological target: Proto-oncogene tyrosine-protein kinase ROS (Homo sapiens) (UniProt P08922); test: Inhibition of ROS at 10 uM
[39] = biological target: Cyclin-dependent kinase 1/cyclin B1 (Homo sapiens) (UniProt P06493+P14635); test: Inhibition of CDK1/Cyclin B at 10 uM; assay type: protein-complex assay
[40] = biological target: T1, RAF proto-oncogene serine/threonine-protein kinase; test: Inhibition of human CRAF using [gamma-33P]ATP at 10 uM after 40 mins by scintillation counting; procedure, shortened: as §1

## COc1ccc(Cn2ncc3c2NC(=O)CC(c2cccc(NC(=O)Nc4cccc(C(F)(F)F)c4)c2)=N3)cc1
[1]
  GI50: 250 nM
U-937
  GI50: 280 nM

## COc1ccc(Cn2ncc3c2NC(=O)CC(c2cccc(NC(=O)Nc4cc(N5CCOCC5)cc(C(F)(F)F)c4)c2)=N3)cc1
[1]
  GI50: 3320 nM
U-937
  GI50: > 30000 nM

## COc1ccc(Cn2ncc3c2NC(=O)CC(c2cccc(NC(=O)Nc4ccc(Cl)c(Cl)c4)c2)=N3)cc1
[1]
  GI50: 3860 nM
U-937
  GI50: 14900 nM

## O=C1CC(c2ccc(NC(=O)c3ccc(N4CCOCC4)c(C(F)(F)F)c3)cc2)=Nc2cnn(Cc3ccccc3)c2N1
[1]
  GI50: 16400 nM
U-937
  GI50: 210 nM

## CNC(=O)c1cc(Oc2ccc(NC(=O)Nc3ccc(Cl)c(C(F)(F)F)c3)cc2)ccn1 [SORAFENIB]
[1]
  GI50: 5580 nM
U-937
  GI50: 2850 nM

## O=C1CC(c2cccc(NC(=O)Nc3ccc(Cl)cc3)c2)=Nc2cn[nH]c2N1
[1]
  GI50: > 30000 nM
U-937
  GI50: > 30000 nM

## O=C1CC(c2ccc(NC(=O)c3ccc(Cl)c(C(F)(F)F)c3)cc2)=Nc2cnn(Cc3ccccc3)c2N1
[1]
  GI50: 13100 nM
U-937
  GI50: 60 nM

## COc1ccc(Cn2ncc3c2NC(=O)CC(c2cccc(NC(=O)Nc4ccc(Cl)cc4)c2)=N3)cc1
[1]
  GI50: 640 nM
U-937
  GI50: 580 nM

## O=C1CC(c2cccc(NC(=O)Nc3ccc(Cl)c(C(F)(F)F)c3)c2)=Nc2cnn(Cc3ccccc3)c2N1
[1]
  GI50: 4450 nM
[2]
  pIC50: 6.18
U-937
  GI50: 7310 nM
[3]
  IC50: Not Active

## COc1ccc(Cn2ncc3c2NC(=O)CC(c2cccc(NC(=O)Nc4cccc(Cl)c4)c2)=N3)cc1
[1]
  GI50: 910 nM
U-937
  GI50: 630 nM

## Cc1cn(-c2cc(NC(=O)Nc3ccc(C4=Nc5cnn(Cc6ccccc6)c5NC(=O)C4)cc3)cc(C(F)(F)F)c2)cn1
[1]
  GI50: > 30000 nM
U-937
  GI50: > 30000 nM

## Cc1cn(-c2cc(C(=O)Nc3ccc(C4=Nc5cnn(Cc6ccccc6)c5NC(=O)C4)cc3)cc(C(F)(F)F)c2)cn1
[1]
  GI50: > 30000 nM
U-937
  GI50: > 30000 nM

## Cc1cn(-c2cc(C(=O)Nc3cccc(C4=Nc5cnn(Cc6ccccc6)c5NC(=O)C4)c3)cc(C(F)(F)F)c2)cn1
[1]
  GI50: > 30000 nM
U-937
  GI50: > 30000 nM

## O=c1cc(N2CCOCC2)oc2c(-c3ccccc3)cccc12 [LY-294002]
[4]
  pIC50: 5.17

## O=C1CC(c2cccc(NC(=O)c3cc(N4CCOCC4)cc(C(F)(F)F)c3)c2)=Nc2cnn(Cc3ccccc3)c2N1
[1]
  GI50: > 30000 nM
U-937
  GI50: > 30000 nM

## O=C1CC(c2cccc(NC(=O)c3ccc(N4CCOCC4)c(C(F)(F)F)c3)c2)=Nc2cnn(Cc3ccccc3)c2N1
[1]
  GI50: 2910 nM
U-937
  GI50: 1750 nM

## O=C1CC(c2cccc(NC(=O)Nc3ccc(Cl)c(Cl)c3)c2)=Nc2cn[nH]c2N1
[1]
  GI50: > 30000 nM
U-937
  GI50: > 30000 nM

## O=C1CC(c2cccc(NC(=O)c3ccc(Cl)c(C(F)(F)F)c3)c2)=Nc2cnn(Cc3ccccc3)c2N1
[1]
  GI50: 430 nM
[5]
  inhibition: 0.9%
[6]
  inhibition: 0%
[7]
  inhibition: 0%
[8]
  inhibition: 0%
[9]
  inhibition: 0%
[10]
  inhibition: 1.6%
[11]
  inhibition: 0%
[2]
  pIC50: 6.02
U-937
  GI50: 60 nM
[12]
  inhibition: 4.3%
[13]
  inhibition: 0%
[14]
  inhibition: 1.3%
[15]
  inhibition: 17.8%
[16]
  inhibition: 19.3%
[17]
  inhibition: 75.2%
[18]
  inhibition: 0%
[19]
  inhibition: 4.6%
[20]
  inhibition: 0%
[3]; read-out: IC50
  pIC50: 6.18
[21]
  inhibition: 0.5%
[22]
  pIC50: 5.67
[23]
  inhibition: 0%
[24]
  inhibition: 6.5%
[25]
  inhibition: 0%
[26]
  inhibition: 5.6%
[27]
  inhibition: 0%
[28]
  inhibition: 0.2%
[29]
  inhibition: 0%
[30]
  inhibition: 0%
[31]
  inhibition: 4.4%
[32]
  inhibition: 0%
[33]
  inhibition: 0%
[34]
  inhibition: 85.6%
[35]
  inhibition: 3.6%
[36]
  inhibition: 0%
[37]
  inhibition: 1.9%
[38]
  inhibition: 0%
[39]
  inhibition: 7%
[40]
  inhibition: 92.9%

## O=C1CC(c2ccc(NC(=O)Nc3ccc(Cl)c(C(F)(F)F)c3)cc2)=Nc2cn[nH]c2N1
[1]
  GI50: > 30000 nM
U-937
  GI50: > 30000 nM

## COc1ccc(Cn2ncc3c2NC(=O)CC(c2cccc(NC(=O)Nc4ccc(C(F)(F)F)cc4)c2)=N3)cc1
[1]
  GI50: 770 nM
U-937
  GI50: 110 nM

## COc1ccc(Cn2ncc3c2NC(=O)CC(c2cccc(NC(=O)Nc4cc(Cl)cc(Cl)c4)c2)=N3)cc1
[1]
  GI50: 780 nM
U-937
  GI50: 6480 nM

## O=C1CC(c2ccc(NC(=O)Nc3ccc(Cl)c(C(F)(F)F)c3)cc2)=Nc2cnn(Cc3ccccc3)c2N1
[1]
  GI50: 1190 nM
U-937
  GI50: 8680 nM

## COc1ccc(Cn2ncc3c2NC(=O)CC(c2ccc(NC(=O)Nc4ccc(Cl)c(C(F)(F)F)c4)cc2)=N3)cc1
[1]
  GI50: 3930 nM
U-937
  GI50: 7290 nM

## O=C1CC(c2ccc(NC(=O)Nc3cccc(Cl)c3)cc2)=Nc2cnn(Cc3ccccc3)c2N1
[1]
  GI50: 2070 nM
U-937
  GI50: 670 nM
